Laboratory results published in the EternaBench riboswitch data.

Tested on: MS2 coat protein
Assay: apparent Kd, MS2 coat protein; higher = weaker binding; RNA-MaP array; FMN 200 µM where present
How it was run: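 Green signal was scaled to red-channel RNA signal and control-cluster median Fmax, and the apparent Kd was taken as the median of filtered per-cluster binding-curve fits. The binding series used SNAP-549-labelled MS2 coat protein from 0.7 or 1.5 nM, doubling to 3 µM, on designs transcribed by stalled E. coli RNA polymerase on Illumina sequencing-chip clusters. Each series ran without and then with constant ligand in 100 mM Tris-HCl pH 7.5, 80 mM KCl, 4 mM MgCl2, BSA, DTT, yeast tRNA and Tween-20.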

[1] = designed as: ON switch for flavin mononucleotide, no ligand
[2] = ligand present: flavin mononucleotide, designed as: ON switch for flavin mononucleotide
[3] = designed as: OFF switch for flavin mononucleotide, no ligand
[4] = ligand present: flavin mononucleotide, designed as: OFF switch for flavin mononucleotide

Sequence: GCCAGCGCAUGAGGAUAUGCUCCCGUUUCGGGAGCAGAAGGCAUGUCAUAAGACAUGAGGAUCACCCAUGUAGUCAAGAUGGCA
- apparent Kd [1]: 0.34 µM
- apparent Kd [2]: 0.0157 µM

Sequence: GCCAUCACAUGAGGAUAUGGCACCGUUUCGGUGCCAGAAGGCAUGUCAUAAGACAUGAGGAUCACCCAUGUAGUUAAGAUGGCA
- apparent Kd [2]: 0.0554 µM

Sequence: GCCAUCACGUGAGGAUAUGCUCCCGUUUCGGGAGCAGAAGGCAUGUCAUAAGACAUGAGGAUCACCCAUGUAGAUAAGAUGGCA
- apparent Kd [1]: 0.236 µM
- apparent Kd [2]: 0.0124 µM

Sequence: GCCAUCAUAUGAGGAUAUGACACCGAAACGGUGUCAGAAGGCAUGUCGAUAGACAUGAGGAUCACCCAUGUAUAGAUGAUGGCA
- apparent Kd [1]: 0.963 µM
- apparent Kd [2]: 0.0678 µM

Sequence: GCCAUCGCAUGAGGAUAUGGUCAGCUUUGCUGACCAGAAGGCAUGUCAUAAGACAUGAGGAUCACCCAUGUAGUUAAGAUGGCA
- apparent Kd [1]: 0.778 µM
- apparent Kd [2]: 0.0479 µM

Sequence: GCCCGACAUGAGGAUCACCCAUGUGGGAAACCGCGAGGAUAUCCGGGCCCGAAAGGGCCCGGAGAAGGCGCCGGGC
- apparent Kd [1]: 0.0125 µM
- apparent Kd [2]: 0.0109 µM

Sequence: GCCGAUUAAGUCAGGAUAUACCUAUGGAUACAUAGGUAGAAGGGACAUGAGGAUCACCCAUGUUCCUCACCGGC
- apparent Kd [3]: 0.0148 µM
- apparent Kd [4]: 0.0218 µM

Sequence: GCCGAUUAAGUGAGGAUAUACCUAUGGAUACAUAGGUAGAAGGUACAUGAGGAUCACCCAUGUUCCUUAACGGC
- apparent Kd [3]: 0.0114 µM
- apparent Kd [4]: 0.0132 µM

Sequence: GCCGGAGAAGGAUAUACAUGAGGAUCACCCAUGUUCUUGGGCGAAAUAAAUUCCUAGAGUAGAAGGUCUAGGCA
- apparent Kd [3]: 0.0187 µM
- apparent Kd [4]: 0.0415 µM

Sequence: GCCUGCUGGCGAGGAUAUUCUGUGCGGUUCCGGCUCGUGUCUGUUACAUGAGGAUCACCCAUGUAGGAGAAGGUGUCUGUGGCC
- apparent Kd [3]: 0.00475 µM
- apparent Kd [4]: 0.00501 µM

Sequence: GCCUUAUCGGUCAGGAUAUACACCCGUCAGUUGUUGUAGAAGGGACAUGAGGAUCACCCAUGUACAUUACAUUG
- apparent Kd [3]: 0.0218 µM
- apparent Kd [4]: 0.0455 µM

Sequence: GCGACGAAAGUCGAACGAUGUAGCAGAAGGACAUGAGGAUCACCCAUGUCAGCUGUAACAGCCAUGUAGGAUAUGCUACAUCGG
- apparent Kd [3]: 0.00409 µM
- apparent Kd [4]: 0.00527 µM

Sequence: GCGACGCGGGAAGGAUAUCCGCUCAGGAGUGUCUCAUGCUAACAUGAGGAUCACCCAUGUUGUCCGGAGAAGGUCCUGUCAGGC
- apparent Kd [3]: 0.152 µM
- apparent Kd [4]: 0.288 µM

Sequence: GCGAUUUUGUAAGGAUAUACACCAGUUUUAAGUGUAGAAGGUACUUACAUGAGGAUCACCCAUGUAUAAAUGUAUAAUAGUCGC
- apparent Kd [1]: 0.00692 µM
- apparent Kd [2]: 0.00687 µM

Sequence: GCGAUUUUGUAGAAGGUACGUGAUAAGACAAAGUAAGGAUAUACUGACAUGAGGAUCACCCAUGUAUAAAUAGUUAACAGUCGC
- apparent Kd [1]: 0.0185 µM
- apparent Kd [2]: 0.0117 µM

Sequence: GCGCGAAGGUAGGAUAUCCAGGCAUCUUGCCGCGGAGAAGGACCCACAUGAGGAUCACCCAUGUGGUGAUCCUG
- apparent Kd [3]: 0.0135 µM
- apparent Kd [4]: 0.0144 µM

Sequence: GCGCUUAUACAGAAGGCCAUAUACAUGAGGAUCACCCAUGUUACAUGGUGGAGGAUAUGUUAUUAAUUACAGGUAGAUGAGCGC
- apparent Kd [1]: 0.00461 µM
- apparent Kd [2]: 0.00442 µM

Sequence: GCGCUUAUACAGAAGGCCAUAUACAUGAGGAUCACCCAUGUUACAUGGUGGAGGAUAUGUUAUUUAUUACAGGUAGAUGAGCGC
- apparent Kd [1]: 0.00471 µM
- apparent Kd [2]: 0.00532 µM

Sequence: GCGCUUAUACAGAAGGCCAUAUACAUGAGGAUCACCCAUGUUAUUUGGUGGAGGAUAUGUUUUUUAUUACAGGUUGAUGAGCGC
- apparent Kd [1]: 0.00758 µM
- apparent Kd [2]: 0.00652 µM

Sequence: GCGGUCAACGUAGGAUAUCUUCAGCCACAGCGCAUUGCUGUACAUGAGGAUCACCCAUGUCCUGGAGAGAAGGACGGACGGCAG
- apparent Kd [1]: 0.123 µM
- apparent Kd [2]: 0.0342 µM

Sequence: GCGUAAUAGGUGUAGCUAGUCAUUCAAGAAGGGUGAAGAACAUGAGGAUCACCCAUGUGGUUUAUACAGGAUAUUGAUAUACGC
- apparent Kd [1]: 0.363 µM
- apparent Kd [2]: 0.0904 µM

Sequence: GCGUACAUAUCAGGAUAUCAUUGAAUGGAUUAACUCAGUGAAUACAUGAGGAUCACCCAUGUUCUUGAGAAGGGAUUACUACGC
- apparent Kd [3]: 0.021 µM
- apparent Kd [4]: 0.0965 µM

Sequence: GCGUAUUACGCAGGAUAUCCUUAUAUACAUGAGGAUCACCCAUGUUUUUUCGGAGAAGGGCGUAUGGGAUUUAAGAAUCAACAA
- apparent Kd [1]: 0.0112 µM
- apparent Kd [2]: 0.00431 µM

Sequence: GCGUAUUAGGUGUAGCUAGACAUUCAAGAAGGGUGAAGAACAUGAGGAUCACCCAUGUAGUUUUUACAGGAUAUUGAUAUACGC
- apparent Kd [1]: 0.356 µM
- apparent Kd [2]: 0.0204 µM

Sequence: GCGUCAGAAUUAAUUGUGACAGGCAGAAGGCUAUAUCUUAUGUUAGACAUGAGGAUCACCCAUGUAGAGGAUAUGCAGUUACAC
- apparent Kd [3]: 0.00777 µM
- apparent Kd [4]: 0.017 µM

Sequence: GCGUCUCCUGUCAGGAUAUGCACCGGCUCGCCGGCGUAGAAGGGACAUGAGGAUCACCCAUGUGGUCUACACUU
- apparent Kd [4]: 0.339 µM

Sequence: GCGUGAUUGUAGAAGGUACAUGAAAAUAUUUAAUACCUCAAGUAACAUGAGGAUCACCCAUGUAGUAAGGAUAUACAUAUACGC
- apparent Kd [1]: 0.095 µM
- apparent Kd [2]: 0.0568 µM

Sequence: GCGUUACAUGAGGAUCACCCAUGUGAGGAUAUGGUGCGGUAGUGUCCUGUCGCGUACUCCAGAAGGCGCGGGUG
- apparent Kd [3]: 0.137 µM
- apparent Kd [4]: 0.24 µM
